Assay results as given in ChEMBL document CHEMBL1125152, “Design, synthesis, testing, and quantitative structure-activity relationship analysis of substituted salicylaldehyde Schiff bases of 1-amino-3-hydroxyguanidine tosylate as new antiviral agents against coronavirus” (1990).

System: Murine hepatitis virus
Assay: Dose required to inhibit the growth of mouse hepatitis virus (MHV) in infected mouse astrocytoma (DBT) cells using plaque assay
Type: functional
Outline: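 DBT monolayers infected with MHV at MOI 1 to 5, adsorbed 1 h at room temperature, then given MEM with 5% FCS plus compound (final 0.97 to 3030 μM, 0.15% DMSO) at 37 °C. Media harvested 18 h postinfection and titred by plaque assay on DBT cells (0.75% agarose overlay, 48 h, neutral red). Run in duplicate. % inhibition = (1 − T/C) × 100; TCID50 by probit analysis.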

SMILES	EC50 [µM]
Cc1ccc(S(=O)(=O)O)cc1.N/C(=N\O)N/N=C/c1ccc2c(c1)OCCO2	46.1
Cc1ccc(S(=O)(=O)O)cc1.N/C(=N\O)N/N=C/c1cc2c(cc1Cl)OCO2	9.14
Cc1ccc(S(=O)(=O)O)cc1.Cc1ncc(COP(=O)(O)O)c(/C=N/N=C(/N)NO)c1O	40.8
Cc1ccc(S(=O)(=O)O)cc1.N/C(=N\O)N/N=C/c1c(O)cc(O)cc1O	18.1
Cc1ccc(S(=O)(=O)O)cc1.N/C(=N\O)N/N=C/c1ccc(O)c(O)c1O	183
Cc1ccc(S(=O)(=O)O)cc1.N/C(=N\O)N/N=C/c1cc([N+](=O)[O-])cc([N+](=O)[O-])c1O	273
Cc1ccc(S(=O)(=O)O)cc1.N/C(=N\O)N/N=C/c1cc(O)c(O)c(O)c1	150
Cc1ccc(S(=O)(=O)O)cc1.N/C(=N\O)N/N=C/c1cc(Br)cc(Br)c1O	9.5
Cc1ccc(S(=O)(=O)O)cc1.N/C(=N\O)N/N=C/c1ccc2ccccc2n1	39.3
Cc1ccc(S(=O)(=O)O)cc1.N/C(=N\O)N/N=C/c1nccc2ccccc12	47.7
Cc1ccc(S(=O)(=O)O)cc1.N/C(=N\O)N/N=C/c1ccccc1O	76
Cc1ccc(S(=O)(=O)O)cc1.N/C(=N\O)N/N=C/c1cc(Cl)cc(Cl)c1O	9.54
Cc1ccc(S(=O)(=O)O)cc1.N/C(=N\O)N/N=C/c1c2ccccc2c(Cl)c2ccccc12	7.12
C=CCc1cccc(/C=N/N/C(N)=N/O)c1O.Cc1ccc(S(=O)(=O)O)cc1	3.42
Cc1ccc(S(=O)(=O)O)cc1.N/C(=N\O)N/N=C/c1ncccc1O	89.9
